Assay results: ChEMBL document CHEMBL1153602, “Photochemical electrocyclisation of 3-vinylindoles to pyrido[2,3-a]-, pyrido[4,3-a]- and thieno[2,3-a]-carbazoles: design, synthesis, DNA binding and antitumor cell cytotoxicity” (2009)
Calls of active or inactive are those of the source. No cut-off for these calls is given here.

Experiments:
HT-29 [1] = assay: Cell cycle arrest in human HT-29 cells assessed as accumulation at G2/M phase after 24 hrs using PI staining by flow cytometry; format: functional, cell-based
Method in brief: (§1)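 HT-29 cells, 3×10^5 per sample in exponential growth, were exposed to graded drug concentrations for 24 h. Cells were then trypsinised, fixed in 70% ethanol and stained 30 min in the dark with propidium iodide (50 µg/ml) plus RNase (100 µg/ml). DNA content was measured by flow cytometry, quantifying cell-cycle phases and the sub-G1 fraction.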

HT-29 [2] = assay: Cell cycle arrest in human HT-29 cells assessed as reduction of cells in G1 phase after 24 hrs using PI staining by flow cytometry; format: functional, cell-based; method in brief: as §1
HT-29 [3] = assay: Cell cycle arrest in human HT-29 cells assessed as accumulation at S phase at 25 uM after 24 hrs using PI staining by flow cytometry; format: functional; method in brief: as §1
HT-29 [4] = assay: Growth inhibition of human HT-29 cells after 48 hrs by sulforhodamine B protein assay; format: functional; conditions: HT-29, 48 h
Method in brief: (§2)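 NCI 60-cell-line screen. Dose–response used at least five concentrations in 10-fold dilutions with 48 h continuous drug exposure. Growth was estimated by sulforhodamine B protein staining. GI50 is the molar concentration giving 50% growth inhibition versus control.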

CCRF-CEM = assay: Growth inhibition of human CCRF-CEM cells after 48 hrs by sulforhodamine B protein assay; format: functional; method in brief: as §2
COLO 205 = assay: Growth inhibition of human COLO205 cells after 48 hrs by sulforhodamine B protein assay; format: functional; conditions: COLO 205, 48 h; method in brief: as §2
ACHN = assay: Growth inhibition of human ACHN cells after 48 hrs by sulforhodamine B protein assay; format: functional; method in brief: as §2
HT-29 [5] = assay: Growth inhibition of human HT-29 cells by MTS assay; format: functional
Method in brief: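 HT-29 cells, 3×10^3 per well, were seeded 24 h before treatment with compound at 1 nM–100 µM, run as 3 series of duplicate or triplicate points. After 72 h at 37 °C, MTS tetrazolium was added for 2 h and absorbance read at 492 nm. GC50 is the concentration halving cell number versus untreated control wells.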

Calf thymus DNA [6] = assay: Binding affinity to calf thymus DNA assessed as change in melting temperature at a compound to DNA molar ratio of 0.1 by UV-vis spectroscopy; format: nucleic-acid assay; conditions: Bos taurus
Method in brief: (§3)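 UV absorbance of DNA at 260 nm recorded every minute from 20 to 100 °C, ramping 1 °C/min in a thermostated quartz cell. Tm is taken as the midpoint of the hyperchromic transition. ΔTm = Tm(DNA+drug) − Tm(DNA alone). Calf-thymus DNA or poly(dAdT)2 was used at DNA/drug ratios from 0.1 to 1.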

Calf thymus DNA [7] = assay: Binding affinity to calf thymus DNA assessed as change in melting temperature at a compound to DNA molar ratio of 0.25 by UV-vis spectroscopy; format: nucleic-acid assay; conditions: Bos taurus; method in brief: as §3
Calf thymus DNA [8] = assay: Binding affinity to calf thymus DNA assessed as change in melting temperature at a compound to DNA molar ratio of 0.5 by UV-vis spectroscopy; format: nucleic-acid assay; conditions: Bos taurus; method in brief: as §3
Calf thymus DNA [9] = assay: Binding affinity to calf thymus DNA assessed as change in melting temperature at a compound to DNA molar ratio of 1 by UV-vis spectroscopy; format: nucleic-acid assay; conditions: Bos taurus; method in brief: as §3
Nucleic Acid [10] = assay: Binding affinity to poly(dA).poly(dT) duplex DNA assessed as change in thermal melting temperature at compound to DNA ratio of 0.1 by UV-vis spectroscopy; format: nucleic-acid assay
Nucleic Acid [11] = assay: Binding affinity to poly(dA).poly(dT) duplex DNA assessed as change in thermal melting temperature at compound to DNA ratio of 0.25 by UV-vis spectroscopy; format: nucleic-acid assay
Nucleic Acid [12] = assay: Binding affinity to poly(dA).poly(dT) duplex DNA assessed as change in thermal melting temperature at compound to DNA ratio of 0.5 by UV-vis spectroscopy; format: nucleic-acid assay
Nucleic Acid [13] = assay: Binding affinity to poly(dA).poly(dT) duplex DNA assessed as change in thermal melting temperature at compound to DNA ratio of 1 by UV-vis spectroscopy; format: nucleic-acid assay
Calf thymus DNA [14] = assay: Binding affinity to calf thymus DNA assessed as enhancement constant by fluorescence spectroscopy; format: nucleic-acid assay; conditions: Bos taurus
Method in brief: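 Drug at a fixed 20 µM in 1 ml BPE buffer in a 10 mm quartz cuvette, titrated with CT-DNA at 10–200 µM base pairs. Excitation was set at each compound's own wavelength (276–319 nm). Constants came from Stern–Volmer plots of F0/F against CT-DNA concentration, with the slope taken as Ksv.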

Nucleic Acid [15] = assay: Binding affinity to pBS 117bp DNA by DnaseI footprinting assay; format: nucleic-acid assay
Method in brief: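 Ligand and fragment were pre-incubated 15 min at 37 °C, then digested with DNase I at 0.001 unit/ml in 20 mM NaCl, 2 mM MgCl2, 2 mM MnCl2, pH 7.3. Products were resolved on a denaturing 8% polyacrylamide/8 M urea gel, with a G-track marker.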

[16] = biological target: T1, DNA topoisomerase 1 (Homo sapiens) (UniProt P11387); assay: Inhibition of human topoisomerase 1-mediated DNA relaxation assessed as lack of nicking form by agarose gel electrophoresis
T1 sequence (whole entry): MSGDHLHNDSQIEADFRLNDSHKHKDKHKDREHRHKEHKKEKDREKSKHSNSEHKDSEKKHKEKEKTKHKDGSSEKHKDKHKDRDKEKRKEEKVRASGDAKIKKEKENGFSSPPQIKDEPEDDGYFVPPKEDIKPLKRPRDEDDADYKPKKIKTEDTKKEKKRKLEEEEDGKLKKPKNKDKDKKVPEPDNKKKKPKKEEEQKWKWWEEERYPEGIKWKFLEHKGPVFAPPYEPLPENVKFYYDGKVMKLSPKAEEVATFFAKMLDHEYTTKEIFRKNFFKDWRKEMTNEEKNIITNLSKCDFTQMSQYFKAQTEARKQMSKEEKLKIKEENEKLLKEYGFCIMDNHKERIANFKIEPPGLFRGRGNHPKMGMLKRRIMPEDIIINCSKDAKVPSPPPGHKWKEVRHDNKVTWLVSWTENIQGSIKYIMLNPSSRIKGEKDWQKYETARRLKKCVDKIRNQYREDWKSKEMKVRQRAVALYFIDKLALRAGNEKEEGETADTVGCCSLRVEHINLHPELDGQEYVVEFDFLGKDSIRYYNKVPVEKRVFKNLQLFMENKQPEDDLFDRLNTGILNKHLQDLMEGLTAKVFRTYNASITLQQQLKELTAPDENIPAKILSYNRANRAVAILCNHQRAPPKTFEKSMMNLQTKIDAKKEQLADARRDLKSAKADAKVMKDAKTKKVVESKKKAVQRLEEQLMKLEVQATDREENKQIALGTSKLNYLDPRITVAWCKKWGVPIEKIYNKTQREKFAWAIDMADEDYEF
Method in brief: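 Supercoiled pUC19 (130 ng) was pre-incubated with compound at graded concentrations, or 20 or 50 µM in the cleavage assay. Human topoisomerase I (4 units) was then added for 45 min at 37 °C in 50 mM Tris pH 7.8, 50 mM KCl, 10 mM MgCl2, 1 mM DTT, 1 mM EDTA, 1 mM ATP. Camptothecin (20 µM) served as control. Samples ran on 1% agarose for 2 h at 120 V in TBE, with ethidium bromide either post-stained (relaxation) or included in the gel (cleavage).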

[17] = biological target: DNA topoisomerase 2-alpha (Homo sapiens) (UniProt P11388); assay: Inhibition of human topoisomerase 2-mediated DNA relaxation assessed as double stranded break form by agarose gel electrophoresis
Chain of DNA topoisomerase 2-alpha (Homo sapiens) (P11388 whole entry): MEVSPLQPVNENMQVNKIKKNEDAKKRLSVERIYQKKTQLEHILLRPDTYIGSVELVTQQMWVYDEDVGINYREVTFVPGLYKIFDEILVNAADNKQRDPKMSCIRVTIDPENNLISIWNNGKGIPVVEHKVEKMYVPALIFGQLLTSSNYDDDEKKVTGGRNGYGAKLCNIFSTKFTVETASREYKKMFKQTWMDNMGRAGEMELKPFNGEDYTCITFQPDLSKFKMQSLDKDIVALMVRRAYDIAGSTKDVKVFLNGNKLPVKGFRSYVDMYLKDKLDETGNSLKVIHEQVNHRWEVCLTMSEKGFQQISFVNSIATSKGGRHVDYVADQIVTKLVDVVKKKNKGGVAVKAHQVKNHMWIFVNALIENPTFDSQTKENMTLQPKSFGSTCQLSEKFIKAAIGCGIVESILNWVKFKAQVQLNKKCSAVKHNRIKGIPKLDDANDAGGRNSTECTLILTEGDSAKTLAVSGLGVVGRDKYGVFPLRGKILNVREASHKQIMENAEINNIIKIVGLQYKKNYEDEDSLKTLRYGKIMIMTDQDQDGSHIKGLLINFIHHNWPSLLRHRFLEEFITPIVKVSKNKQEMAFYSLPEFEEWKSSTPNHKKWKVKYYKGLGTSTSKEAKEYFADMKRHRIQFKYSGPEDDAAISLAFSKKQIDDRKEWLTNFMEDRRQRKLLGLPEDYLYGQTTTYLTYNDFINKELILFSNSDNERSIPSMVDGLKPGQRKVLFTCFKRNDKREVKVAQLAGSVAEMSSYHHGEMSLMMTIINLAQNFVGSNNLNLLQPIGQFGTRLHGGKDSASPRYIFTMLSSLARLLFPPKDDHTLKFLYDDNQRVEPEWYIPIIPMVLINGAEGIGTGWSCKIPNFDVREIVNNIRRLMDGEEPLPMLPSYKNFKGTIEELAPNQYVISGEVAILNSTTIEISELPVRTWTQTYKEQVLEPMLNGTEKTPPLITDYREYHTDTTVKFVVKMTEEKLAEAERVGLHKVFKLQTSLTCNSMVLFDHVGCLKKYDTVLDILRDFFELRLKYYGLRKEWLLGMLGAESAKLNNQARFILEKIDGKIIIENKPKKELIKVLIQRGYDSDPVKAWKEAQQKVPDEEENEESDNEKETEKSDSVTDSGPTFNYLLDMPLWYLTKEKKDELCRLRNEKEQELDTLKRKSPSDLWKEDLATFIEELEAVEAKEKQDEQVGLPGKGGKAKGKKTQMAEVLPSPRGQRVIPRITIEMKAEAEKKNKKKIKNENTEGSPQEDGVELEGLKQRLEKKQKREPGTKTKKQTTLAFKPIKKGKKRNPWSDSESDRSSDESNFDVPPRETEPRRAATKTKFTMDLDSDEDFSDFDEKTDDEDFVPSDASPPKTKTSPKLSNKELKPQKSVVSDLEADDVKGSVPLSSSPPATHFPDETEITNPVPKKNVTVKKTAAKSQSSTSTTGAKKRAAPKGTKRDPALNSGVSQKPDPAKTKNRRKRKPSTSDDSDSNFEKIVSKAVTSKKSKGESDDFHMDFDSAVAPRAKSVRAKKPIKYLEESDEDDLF
Method in brief: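 Supercoiled pUC19 (130 ng) with compound at 20 or 50 µM, or etoposide as control, was incubated with human topoisomerase II (4 units) for 45 min at 37 °C in cleavage buffer. The reaction was stopped with 0.25% SDS plus proteinase K for 30 min at 50 °C. DNA forms were separated on 1% agarose containing ethidium bromide in TBE.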

HT-29 [18] = assay: Cell cycle arrest in human HT-29 cells assessed as accumulation at S phase at 10 uM after 24 hrs using PI staining by flow cytometry; format: functional; method in brief: as §1
HT-29 [19] = assay: Cell cycle arrest in human HT-29 cells assessed as accumulation at G2/M phase at 25 uM after 24 hrs using PI staining by flow cytometry; format: functional, cell-based; method in brief: as §1
UO-31 = assay: Growth inhibition of human UO31 cells after 48 hrs by sulforhodamine B protein assay; format: functional; conditions: UO-31, 48 h; method in brief: as §2
SK-MEL-5 = assay: Growth inhibition of human SK-MEL-5 cells after 48 hrs by sulforhodamine B protein assay; format: functional; conditions: SK-MEL-5, 48 h; method in brief: as §2
SW-620 = assay: Growth inhibition of human SW620 cells after 48 hrs by sulforhodamine B protein assay; format: functional; conditions: SW-620, 48 h; method in brief: as §2
HT-29 [20] = assay: Cell cycle arrest in human HT-29 cells at 25 uM after 24 hrs using PI staining by flow cytometry

GI50 (HT-29 [4]; read-out: GI50) [nM] | GI50 (HT-29 [4]; read-out: pGI50 (converted)) [nM] | GI50 (HT-29 [5]) [nM] | ΔTm (Calf thymus DNA [6]) [°C] | ΔTm (Calf thymus DNA [7]) [°C] | ΔTm (Calf thymus DNA [8]) [°C] | ΔTm (Calf thymus DNA [9]) [°C] | ΔTm (Nucleic Acid [10]) [°C] | ΔTm (Nucleic Acid [11]) [°C] | ΔTm (Nucleic Acid [12]) [°C] | ΔTm (Nucleic Acid [13]) [°C] | Activity (Nucleic Acid [15]) | Activity [16] | Activity [17] | SMILES | also measured
10300 | 1020 | 10100 | 0 | 4.4 | 4.4 | 7.3 | 2.9 | 8.9 | 11.6 | 17.5 | Active | Active | Active | CN(C)CCCNC(=O)c1cc2c3ccccc3[nH]c2c2ncccc12 | Activity (HT-29 [1]): Active; Activity (HT-29 [2]): Active; Activity (HT-29 [3]): 31.7%; GI50 (CCRF-CEM; read-out: GI50): 4310 nM; GI50 (CCRF-CEM; read-out: pGI50 (converted)): 4270 nM; GI50 (COLO 205; read-out: GI50): 4430 nM; GI50 (COLO 205; read-out: pGI50 (converted)): 4470 nM; GI50 (ACHN; read-out: GI50): 5240 nM; GI50 (ACHN; read-out: pGI50 (converted)): 5250 nM; Activity (Calf thymus DNA [14]): 5.94 ×10² /M
2330 | 2340 | 3200 | 1.5 | 7.4 | 7.3 | 11.7 | 6.1 | 14.7 | 18.9 | 24.9 | Active | Active | Active | CN(C)CCNC(=O)c1cc2c3cc(Cl)ccc3[nH]c2c2ncccc12 | Activity (HT-29 [18]): 37%; Activity (HT-29 [19]): Active; GI50 (UO-31; read-out: GI50): 1100 nM; GI50 (UO-31; read-out: pGI50 (converted)): 1100 nM; GI50 (SK-MEL-5; read-out: GI50): 1340 nM; GI50 (SK-MEL-5; read-out: pGI50 (converted)): 1350 nM; GI50 (SW-620; read-out: GI50): 1470 nM; GI50 (SW-620; read-out: pGI50 (converted)): 1480 nM; Activity (HT-29 [20]): Active
– | – | – | – | – | – | – | – | – | – | – | – | – | Active | COc1cc([C@@H]2c3cc4c(cc3[C@@H](O[C@@H]3O[C@@H]5CO[C@@H](C)O[C@H]5[C@H](O)[C@H]3O)[C@H]3COC(=O)[C@H]23)OCO4)cc(OC)c1O | –
– | – | – | 0 | 0.7 | 0.4 | 0.6 | 2.1 | 3.9 | 5.3 | 5.3 | inactive | – | – | O=C(NCCCN1CCOCC1)c1cc2c3cccc(Cl)c3[nH]c2c2ncccc12 | –
